Results of several laboratories.
Compare with care: the assays were run in different laboratories.
Observed: metabolic stability
Host: mouse

| Compound | test system | conditions | half-life [min] |
| --- | --- | --- | --- |
| CCN(CC)CCNC(=O)c1c(C)[nH]c(/C=C2\C(=O)Nc3ccc(F)cc32)c1C | liver microsomes | 1 µM, pH 7.4 | 14 |
| Cc1cc(-c2ccnc3[nH]cc(F)c23)ccc1[C@@]1(O)[C@H](C)CNC[C@@H]1C | liver microsomes |  | 8 |
| Cc1ccc2[nH]c(=S)n(Cc3cccnc3)c(=O)c2c1 | liver microsomes | 1 µM, pH 7.4 | 4.9 |
| C[C@@H]1CNC[C@H](C)[C@@]1(O)c1ccc(-c2ccnc3[nH]cc(F)c23)cc1F | liver microsomes |  | 30.1 |
| NS(=O)(=O)c1nnc(NC(=O)CCC2CCC(F)(F)CC2)s1 | liver microsomes |  | > 120 |
| CC(C)n1ncc2c(C(=O)NCC3(C)CNC3)cc(C3CC3)nc21 | liver microsomes |  | > 145 |
| OCc1ccc(-c2nn(Cc3ccccc3)c3ccccc23)o1 | liver microsomes |  | 3 |
| O=c1c2cc(Cl)ncc2[nH]c(=S)n1Cc1cccnc1 | liver microsomes | 1 µM, pH 7.4 | 89.7 |
| Cc1cc(-c2ccnc3[nH]cc(F)c23)cc(F)c1[C@@]1(O)[C@H](C)CN(C2COC2)C[C@@H]1C | liver microsomes |  | 1.7 |
| O=C(Oc1coc(CSc2ncccn2)cc1=O)c1ccc([N+](=O)[O-])cc1 | liver microsomes |  | < 1 |
| O=c1c2cc(Cl)ccc2[nH]c(=S)n1Cc1ccc(-c2nnn[nH]2)nc1 | liver microsomes | 1 µM, pH 7.4 | > 186 |
| Cc1cc(-c2ccnc3[nH]cc(F)c23)cc(F)c1[C@@]1(O)[C@H](C)CN(C(=O)CN)C[C@@H]1C | liver microsomes |  | 84.1 |
| C=CCn1c(=O)c2cnc(Nc3ccc(N4CCN(C)CC4)cc3)nc2n1-c1ccc2c(n1)[C@@](O)(CC)CC2 | hepatocytes |  | 91 |
| O=C(O)Cc1ccccc1Nc1c(Cl)cccc1Cl | liver microsomes |  | 44.4 |
| CCN(CC)CCOc1ccc2c(=O)c3c([nH]c2c1)CCCC3 | liver microsomes | 1 µM, pH 7.4 | > 60 |
| O=C1CCC(N2Cc3cc(C4CCN(Cc5ccccc5)CC4)ccc3C2=O)C(=O)N1 (stereo not shown) | liver microsomes | 1 µM | > 60 |

| Compound | test system | conditions | half-life [min] |
| --- | --- | --- | --- |
| O=c1c2ccc(OCc3ccc(OC(F)(F)F)cc3)cc2[nH]c2cc(Cl)cc(F)c12 | liver microsomes | 1 µM, pH 7.4 | > 60 |
| COc1ccc(Cn2cc(CO[C@@H]3O[C@H]4[C@H](OC[C@H]4O)[C@H]3O)nn2)cc1 | liver microsomes |  | 120 |
| CN1CCC(Oc2ccc3c(=O)c4c(F)cc(Cl)cc4[nH]c3c2)CC1 | liver microsomes | 1 µM, pH 7.4 | > 60 |
| CCCCCCCCCCCCCCCC(=O)NCCOC(=O)C[C@@H](CN)CC(C)C | liver microsomes | 1 µM, pH 7.4 | 95 |
| O=c1c2c([nH]c3cc(OCc4ccc(OC(F)(F)F)cc4)ccc13)CCCC2 | liver microsomes | 1 µM, pH 7.4 | > 60 |
| Cc1cc(-c2ccnc3[nH]cc(F)c23)cc(F)c1[C@@]1(O)[C@H](C)CNC[C@@H]1C | liver microsomes |  | 18.9 |
| Cc1[nH]c(C)c(S(=O)(=O)Nc2ccc(C(F)(F)F)c(Cl)c2Cl)c1C(=O)N1CCC(F)(F)C1 | liver microsomes |  | 44 |
| CC(C)(C)OC(=O)N1CCC(Oc2ccc3c(=O)c4c(Cl)cc(F)cc4[nH]c3c2)CC1 | liver microsomes | 1 µM, pH 7.4 | > 60 |
| CCN(CC)CCNC(=O)c1c(C)[nH]c(/C=C2\C(=O)Nc3ccc(F)cc32)c1C | liver microsomes | 1 µM | 12.6 |
| CCCCCCOc1ccc2c(=O)c3c([nH]c2c1)CCCC3 | liver microsomes | 1 µM, pH 7.4 | 11.8 |
| O=c1c2cc(Cl)ccc2[nH]c(=S)n1Cc1cccnc1 | liver microsomes | 1 µM, pH 7.4 | 27 |
| O=c1c2c([nH]c3c(Oc4ccc(OC(F)(F)F)cc4)cccc13)CCCC2 | liver microsomes | 1 µM, pH 7.4 | > 60 |
| Cc1ccc(CCC(=O)Nc2nnc(S(N)(=O)=O)s2)cc1 | liver microsomes |  | > 120 |
| Nc1nnc(-c2ccccc2O)cc1N1CCN(Cc2ccc(N3CCN(CCOc4cccc5c4C(=O)N(C4CCC(=O)NC4=O)C5=O)CC3)c(F)c2)CC1 (stereo not shown) | liver microsomes | 1 mM | 46 |
| O=c1c2ccc(Oc3ccc(OC(F)(F)F)cc3)cc2[nH]c2ccc(F)c(Cl)c12 | liver microsomes | 1 µM, pH 7.4 | > 60 |
